From ChEMBL document CHEMBL4052582, “A Versatile Method to Determine the Cellular Bioavailability of Small-Molecule Inhibitors” (J Med Chem, 2017)

Key:
[1] = system: MDA-MB-231; test: Antiproliferative activity against human MDA-MB-231 cells after 72 hrs by MTS assay; type: functional, cell-based; conditions: MDA-MB-231, 72 h
[2] = Drug uptake in human MDA-MB-231 cells assessed per million cells at 2 uM in presence of 1% FBS after 24 hrs incubation by HPLC-MS analysis; type: ADME, cell-based; conditions: mda-mb-231, 24 h
How it was run: (§1)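 MDA-MB-231 cells grown in T-25 flasks in DMEM/10% FBS to ~70% confluency, then given fresh DMEM with the stated FBS plus inhibitor (0.02% DMSO final), 37 °C, 24 h. Cells washed with cold PBS ×3, extracted overnight at 4 °C with cold MeCN/MeOH 1:1, centrifuged, quantified by HPLC against calibration curves, corrected for dilution, cell number and solvent extraction efficiency; nmol per million cells; triplicate, mean ± SD.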

[3] = Drug uptake in human MDA-MB-231 cells assessed per million cells at 2 uM in presence of 5% FBS after 24 hrs incubation by HPLC-MS analysis; type: ADME, cell-based; conditions: mda-mb-231, 24 h; how it was run: as §1
[4] = Drug accumulation in human MDA-MB-231 cells at 2 uM in presence of 5% FBS after 24 hrs incubation by HPLC-MS analysis; type: ADME, cell-based; conditions: mda-mb-231, 24 h; how it was run: as §1
[5] = Drug uptake in human MDA-MB-231 cells assessed per million cells preincubated for 6 hrs followed by solvent addition measured after overnight incubation at 4 degC by HPLC-MS analysis; type: ADME, cell-based; conditions: mda-mb-231, 6 h
[6] = Drug uptake in human MDA-MB-231 cells assessed per million cells preincubated for 6 hrs followed by trypsin-EDTA digestion for 2 mins measured after overnight incubation at 4 degC by HPLC-MS analysis; type: ADME, cell-based; conditions: mda-mb-231, 2 min
How it was run: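 After 6 h inhibitor exposure at 37 °C, MDA-MB-231 cells washed three times with ice-cold PBS, detached with 0.25% trypsin/1 mM EDTA in PBS for 2 min at 37 °C, resuspended in cold DMEM, washed once in ice-cold PBS, extracted with cold MeCN/MeOH 1:1, HPLC quantified; triplicate, mean ± SD divided by extraction efficiency.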

[7] = Drug uptake in human MDA-MB-231 cells assessed as cell bound drug level per million cells at 2 uM in presence of 5% FBS after 6 hrs at 4 degC by HPLC-MS analysis; type: ADME, cell-based; conditions: mda-mb-231, 6 h
How it was run: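 Confluent (~70%) MDA-MB-231 cells given inhibitor in 5 mL cold DMEM with 0.02% DMSO (10% FBS for BRD-targeting inhibitors, 5% FBS for β-catenin/BCL9 inhibitors), held at 4 °C for 6 h; then washed, extracted overnight at 4 °C in MeCN/MeOH 1:1, HPLC quantified; triplicate, mean ± SD divided by solvent extraction efficiency.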

[8] = Apparent permeability at 200 uM after 5 hrs by PAMPA; type: physicochemical
How it was run: (§2)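 Artificial membrane of 1% egg lecithin in n-dodecane on a filter plate; compound at 200 μM on donor side, 5 h at room temperature; compound quantified by HPLC/DAD; percent transport and apparent permeability calculated from previously published equations.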

[9] = Permeability assessed as drug transport at 200 uM after 5 hrs by PAMPA; type: physicochemical; how it was run: as §2
[10] = Solubility of the compound in DMEM medium up to 200 uM; type: physicochemical
[11] = Stability of the compound in DMEM medium assessed as parent compound remaining at 100 uM after 72 hrs in absence of 10% FBS by HPLC method
How it was run: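 Compound added at 100 μM final (0.02% v/v DMSO) to 5 mL DMEM with or without 10% FBS in T-25 flasks, no cells; incubated 37 °C in CO2 incubator for 3–72 h. Aliquots drawn at each time point and analysed by HPLC; parent remaining taken from chromatogram AUC relative to starting time point. Triplicate.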

[12] = Stability of the compound in DMEM medium assessed as parent compound remaining at 100 uM after 72 hrs in presence of 10% FBS by HPLC method
How it was run: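 Compound at 100 μM final (0.02% DMSO) in 5 mL DMEM with or without 10% FBS, cell-free in T-25 flasks, 37 °C in CO2 incubator for 3–72 h. Aliquots analysed by HPLC. Percent remaining derived from chromatogram AUC relative to starting time point. Triplicate.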

[13] = Retention time of the compound by HPLC/DAD analysis
How it was run: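 Agilent HPLC with DAD, detection at 254/355 nm or 235/355 nm. Kromasil C18 column (4.6 × 250 mm), 20 μL injection. Gradient from H2O (0.1% TFA) to 50:50 MeCN over 0–18 min, then to 100% MeCN by 20 min, held to 25 min, at 1.5 mL/min.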

[14] = Drug uptake in human MDA-MB-231 cells assessed as intracellular concentration at 0.0103 umol in presence of 5% FBS after 24 hrs by HPLC-MS analysis; type: ADME, cell-based; conditions: mda-mb-231, 24 h; how it was run: as §1
[15] = Drug uptake in human MDA-MB-231 cells assessed as extracted concentration at 2 uM after 24 hrs by HPLC-MS analysis; type: ADME, cell-based; conditions: mda-mb-231, 24 h
How it was run: (§3)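 MDA-MB-231 cells at ~70% confluency in T-25 flasks exposed to a range of inhibitor input concentrations in DMEM with FBS, 0.02% DMSO, 37 °C, 24 h; cold PBS washes, overnight MeCN/MeOH 1:1 extraction at 4 °C, HPLC quantification against calibration curves with extraction-efficiency correction.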

[16] = Drug uptake in human MDA-MB-231 cells assessed as extracted concentration at 20 uM after 24 hrs by HPLC-MS analysis; type: ADME, cell-based; conditions: mda-mb-231, 24 h; how it was run: as §3
[17] = Drug uptake in human MDA-MB-231 cells assessed as extracted concentration at 0.2 uM after 24 hrs by HPLC-MS analysis; type: ADME, cell-based; conditions: mda-mb-231, 24 h; how it was run: as §3
[18] = Drug uptake in human MDA-MB-231 cells assessed as non specific binding with culture plate at 2 uM in presence of 5% FBS after 6 hrs at 4 degC by HPLC-MS analysis; type: ADME, cell-based; conditions: mda-mb-231, 6 h
[19] = Drug uptake in human MDA-MB-231 cells after 6 hrs in presence of 5% FBS by HPLC-MS analysis; type: ADME, cell-based; conditions: mda-mb-231, 6 h
How it was run: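 MDA-MB-231 cells at ~70% confluency in T-25 flasks, incubated 6 h at 37 °C with inhibitor in DMEM containing the stated FBS (0.02% DMSO). Parallel 6 h incubation at 4 °C in cold DMEM used to measure nonspecific cell-bound amount. Accurate intracellular moles = 37 °C value minus 4 °C value. Extraction with MeCN/MeOH 1:1, HPLC quantification, corrected for extraction efficiency. Triplicate.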

[20] = Stability in human MDA-MB-231 cells at 2 uM after 72 hrs by HPLC-MS analysis; type: ADME, cell-based; conditions: mda-mb-231, 72 h
How it was run: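 Time course: inhibitor added to ~70%-confluent MDA-MB-231 cells in T-25 flasks, in 5 mL DMEM plus FBS (0.02% DMSO), incubated at 37 °C for 3–72 h. At each time point cells washed with cold PBS and extracted with cold MeCN/MeOH 1:1 overnight at 4 °C. Intracellular moles per million cells determined by HPLC calibration.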

Compound: Cl.Cl.O=C(Nc1ccc(O[C@H]2CCNC2)c(-c2ccc(F)cc2)c1)c1ccc(O[C@H]2CCNC2)c(-c2ccc(F)c(F)c2)c1
- IC50 [1]: 2.3 µM
- Drug uptake [2]: 6.1 nmol
- Drug uptake [3]: 6.5 nmol
- Drug uptake [4]: 98%
- Drug uptake [5]: 6.7 nmol
- Drug uptake [6]: 5.5 nmol
- Drug uptake [7]: 1 nmol
- Papp at 5 h, 200 µM [8]: 1.3 nm/s
- Drug transport [9]: 0.2%
- solubility [10]: Soluble
- Stability [11]: 47%
- Stability [12]: 70%
- Retention time [13]: 15.8 min
- Drug uptake [14]: 0.0101 µmol
- Drug uptake [15]: 0.076 µM
- Drug uptake [16]: 0.128 µM
- Drug uptake [17]: 0.022 µM
- Drug uptake [18]: 4%
- Drug uptake [19]: Dose-dependent effect
- Stability [20]: Stable
